Experiment [1] deals with Mus musculus. The experiment in a line: Antihyperalgesic activity in Swiss albino mouse assessed as reduction in carrageenan-induced inflammation at 10 mg/kg, po after 120 mins relative to control. In kind it is functional. Further details: scale not given: the % may be the effect or the level left.
For experiment [2], the system named is Mus musculus. In words: Analgesic activity in po dosed Swiss albino mouse assessed as reduction of acetic acid-induced writhing measured every 10 mins after 5 mins of administration. Format: functional, organism-based. A digest of the protocol: (§1)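 Male Swiss albino mice (23–25 g), compound given orally in CMC vehicle; writhing induced by 0.6% acetic acid (10 mL/kg) ip. Stretching movements counted for 10 min, starting 5 min after administration; percent reduction versus CMC-treated animals.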

The test system of experiment [3] is Mus musculus. In words: Antihyperalgesic activity in Swiss albino mouse assessed as reduction in carrageenan-induced inflammation at 10 mg/kg, po after 90 mins relative to control. In kind it is functional. Also noted: scale not given: the % may be the effect or the level left.
Experiment [4] has as its system Mus musculus. The experiment in a line: Antihyperalgesic activity in Swiss albino mouse assessed as reduction in carrageenan-induced inflammation at 10 mg/kg, po after 30 mins relative to control. Further details: scale not given: the % may be the effect or the level left. In kind it is functional.
The test system of experiment [5] is Mus musculus. In words: Antihyperalgesic activity in Swiss albino mouse assessed as reduction in carrageenan-induced inflammation at 10 mg/kg, po after 60 mins relative to control. In kind it is functional. Also noted: scale not given: the % may be the effect or the level left.
Experiment [6] concerns Mus musculus. The experiment in a line: Analgesic activity in Swiss albino mouse assessed as reduction of acetic acid-induced writhing at 10 mg/kg, po measured every 10 mins after 5 mins of administration relative to control. In kind it is functional. Further details: scale not given: the % may be the effect or the level left. The method in brief: as §1
For experiment [7], the system named is Mus musculus. The experiment in a line: Antiinflammatory activity in Swiss albino mouse assessed as reduction in carrageenan-induced paw edema at 10 mg/kg, po relative to control. Format: functional. Further details: scale not given: the % may be the effect or the level left. The method in brief: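 Intraplantar carrageenan, compound po in CMC; volume of right hind paw measured 4 h after carrageenan injection and compared with saline/carrageenan-treated controls; percent oedema reduction.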

The test system of experiment [8] is Thoracic aorta. In words: Ex vivo vasorelaxant activity in Wistar rat endothelium thoracic aortic ring assessed as reduction of KCl-induced contraction. In kind it is functional, tissue-based. The method in brief: (§2)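 Endothelium-denuded thoracic aortic rings from male Wistar rats (250–350 g) in oxygenated Tyrode-type buffer at 37 °C, isometric tension recording. Rings precontracted with 30 mM KCl, then 3-fold increasing compound concentrations (1 nM–10 µM) added, also with 1 µM ODQ preincubated. Emax as % of KCl tone; pIC50; mean ± SE of 6–10 experiments.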

The test system of experiment [9] is Liver. The experiment in a line: Induction of nitric oxide production in Wistar rat liver homogenate assessed as nitrite level at 1 mM after 1 to 150 mins. Format: functional, tissue-based.
The subject of experiment [10] is Thoracic aorta. In words: Ex vivo vasorelaxant activity in Wistar rat endothelium thoracic aortic ring assessed as reduction of KCl-induced contraction at 0.001 uM to 10 uM relative to control. Format: functional. A digest of the protocol:
as §2

The test system of experiment [11] is Thoracic aorta. The experiment in a line: Ex vivo vasorelaxant activity in Wistar rat endothelium thoracic aortic ring assessed as reduction of KCl-induced contraction in presence of guanylate cyclase inhibitor ODQ. Format: functional. The method in brief:
as §2

The subject of experiment [12] is Liver. The experiment in a line: Induction of nitric oxide production in Wistar rat liver homogenate assessed as NOx level at 1 mM after 1 to 150 mins. In kind it is functional, tissue-based.
Experiment [13] concerns Liver. The experiment in a line: Induction of nitric oxide production in Wistar rat liver homogenate assessed as nitrite level at 1 mM. In kind it is functional, tissue-based. Particulars: TDE = time-dependent effect.
The test system of experiment [14] is Liver. In words: Induction of nitric oxide production in Wistar rat liver homogenate assessed as NOx level at 1 mM. As to conditions: TDE = time-dependent effect. In kind it is functional, tissue-based.
Experiment [15] deals with Liver. The experiment in a line: Induction of nitric oxide production in Wistar rat liver homogenate assessed as nitrate level at 1 mM after 1 to 150 mins. In kind it is functional, tissue-based.
In experiment [16] the test system is Liver. In words: Induction of nitric oxide production in Wistar rat liver homogenate assessed as nitrate level at 1 mM. As to conditions: TDE = time-dependent effect. In kind it is functional, tissue-based.

The source made the active and inactive calls. No cut-off for these calls is given here.

Take `Cc1ccc(-c2cc(C(F)(F)F)nn2-c2ccc(S(N)(=O)=O)cc2)cc1` [CELECOXIB]: the Activity was 39% in [1]; “Dose-dependent effect” in experiment [2]; 56% in experiment [3]; 45% in experiment [4]; 75% in experiment [5]; 59% in experiment [6]. In [7], the Activity stood at 17%.
For `COc1ccc2cc([C@H](C)C(=O)OCCCCO[N+](=O)[O-])ccc2c1` [NAPROXCINOD], in experiment [8], the IC50 was 468 nM. In addition, the Activity in experiment [9] is 27.6 µM; in experiment [12], 368 µM; in experiment [13] it was “tde”; in experiment [14], “tde”; in experiment [15], 340 µM; in [16], “tde”. Moreover, the Emax in [10] worked out at 68%. Also, the result in experiment [11] was inactive.

The values above are taken from ChEMBL document CHEMBL3102735, “Enhancing the pharmacodynamic profile of a class of selective COX-2 inhibiting nitric oxide donors” (Bioorg Med Chem, 2014).
